Test results as given in ChEMBL document CHEMBL3525931, “Stereoselective interaction of pantoprazole with ABCG2. II. In vitro flux analysis” (Drug Metab Dispos, 2012).

Assays:
[1] = molecular target: T1, Broad substrate specificity ATP-binding cassette transporter ABCG2 (Homo sapiens, UniProt Q9UNQ0); experiment: Observed permeability in MDCK2 cells expressing human ABCG2 assessed as ABCG2-mediated apical to basolateral transport at 50 uM after 0.5 to 1 hrs by HPLC method; assay type: ADME, cell-based; conditions: mdck-ii
T1 sequence (Q9UNQ0 whole entry): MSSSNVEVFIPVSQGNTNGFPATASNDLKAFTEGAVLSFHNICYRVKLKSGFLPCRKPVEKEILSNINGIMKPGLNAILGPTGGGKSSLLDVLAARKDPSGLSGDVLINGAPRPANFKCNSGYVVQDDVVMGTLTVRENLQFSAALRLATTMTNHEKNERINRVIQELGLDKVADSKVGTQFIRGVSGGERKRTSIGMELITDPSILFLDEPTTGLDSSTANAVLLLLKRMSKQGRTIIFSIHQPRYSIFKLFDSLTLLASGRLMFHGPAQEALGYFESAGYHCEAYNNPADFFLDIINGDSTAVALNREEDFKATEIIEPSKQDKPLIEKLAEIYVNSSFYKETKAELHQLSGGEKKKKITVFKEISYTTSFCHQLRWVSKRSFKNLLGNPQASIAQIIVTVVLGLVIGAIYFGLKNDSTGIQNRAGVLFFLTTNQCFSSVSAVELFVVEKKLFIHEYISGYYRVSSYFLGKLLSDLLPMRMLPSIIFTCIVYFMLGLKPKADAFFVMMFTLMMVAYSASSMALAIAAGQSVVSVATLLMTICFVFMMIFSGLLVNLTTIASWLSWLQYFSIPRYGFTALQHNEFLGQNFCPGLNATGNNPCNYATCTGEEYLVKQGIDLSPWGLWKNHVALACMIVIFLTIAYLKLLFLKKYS
In short: (§1)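 Mock (empty pcDNA3.1) or rat Abcg2/human ABCG2-transfected MDCKII, G418-selected, seeded on 3.0-μm Transwell filters at 1.0×10^6 cells/well, grown 4 days to TEER >200 Ω·cm². Single isomer loaded apical or basolateral in serum-free Opti-MEM I with 0.2 μCi/ml [3H]mannitol, 37°C 5% CO2. Receiver sampled at 0.5 and 1 h. Quantified by HPLC-UV 290 nm. Permeability = initial rate/(area × donor concentration). Efflux ratio = B→A rate / A→B rate. n = 3, mean ± S.D.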

[2] = molecular target: T1, Broad substrate specificity ATP-binding cassette transporter ABCG2; experiment: Observed permeability in MDCK2 cells expressing human ABCG2 assessed as ABCG2-mediated apical to basolateral transport at 3 uM after 0.5 to 1 hrs by HPLC method; assay type: ADME, cell-based; conditions: mdck-ii; in short: as §1
[3] = molecular target: T2, Broad substrate specificity ATP-binding cassette transporter ABCG2 (Rattus norvegicus, UniProt Q80W57); experiment: Observed permeability in MDCK2 cells expressing rat ABCG2 assessed as ABCG2-mediated basolateral to apical transport at 30 uM after 0.5 to 1 hrs by HPLC method; assay type: ADME, cell-based; conditions: mdck-ii
T2 sequence (Q80W57 whole entry): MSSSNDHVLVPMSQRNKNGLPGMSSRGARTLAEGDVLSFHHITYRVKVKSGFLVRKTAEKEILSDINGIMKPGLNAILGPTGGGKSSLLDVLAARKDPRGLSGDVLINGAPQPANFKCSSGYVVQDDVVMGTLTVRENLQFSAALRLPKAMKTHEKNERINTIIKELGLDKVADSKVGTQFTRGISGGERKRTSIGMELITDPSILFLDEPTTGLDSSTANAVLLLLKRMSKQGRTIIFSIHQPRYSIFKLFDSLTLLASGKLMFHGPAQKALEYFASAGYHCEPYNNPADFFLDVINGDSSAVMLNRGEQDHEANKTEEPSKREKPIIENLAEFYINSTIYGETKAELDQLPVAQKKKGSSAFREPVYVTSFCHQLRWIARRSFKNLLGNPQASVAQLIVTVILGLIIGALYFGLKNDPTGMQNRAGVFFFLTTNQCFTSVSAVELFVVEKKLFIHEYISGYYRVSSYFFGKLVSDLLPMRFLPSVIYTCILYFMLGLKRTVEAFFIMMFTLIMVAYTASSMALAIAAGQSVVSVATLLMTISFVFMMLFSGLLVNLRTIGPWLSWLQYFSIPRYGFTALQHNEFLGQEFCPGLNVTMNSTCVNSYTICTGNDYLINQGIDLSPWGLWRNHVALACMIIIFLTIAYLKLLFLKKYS
In short: (§2)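 rAbcg2-transfected MDCKII monolayers seeded at 1.0×10^6 cells/well on 3.0-μm filters, grown 4 days to TEER >200 Ω·cm². Serum-free Opti-MEM I on both sides. Individual PAN isomer plus 0.2 μCi/ml [3H]mannitol loaded basolaterally, 37°C, 5% CO2. Receiver sampled at 0.5 and 1 h, PAN quantified by HPLC-UV 290 nm. P_obs = initial transfer rate/(area × initial donor concentration). Mean ± S.D., n = 3.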

ABCG2 = molecular target: T3, ABCG2 (Rattus norvegicus, UniProt Q80W57); experiment: Asymmetry efflux ratio in MDCK2 cells expressing rat ABCG2 assessed as ABCG2-mediated drug transport ratio at 3 uM after 0.5 to 1 hrs by HPLC method; assay type: ADME, cell-based; in short: as §1
T3 sequence (Q80W57 whole entry): T2 sequence (Q80W57 whole entry)

[4] = molecular target: T2, Broad substrate specificity ATP-binding cassette transporter ABCG2; experiment: Maximum drug transport rate in MDCK2 cells expressing rat ABCG2 assessed as ABCG2-mediated transport by HPLC method; assay type: ADME, cell-based; conditions: mdck-ii
In short: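 Kinetics came from the same Transwell bidirectional flux runs in rat Abcg2- or human ABCG2-MDCKII, with donor 3–200 μM single isomer. Cellular concentrations were predicted from a three-compartment model using PS_D from mock cells and PS_PC from mannitol. Apparent apical efflux permeability was fitted against predicted cellular concentration by saturable kinetics to give K_M and T_max.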

[5] = Observed permeability in MDCK2 cells assessed as basolateral to apical transport at 50 uM after 0.5 to 1 hrs by HPLC method; assay type: ADME, cell-based, Canis lupus familiaris; conditions: dog, mdck-ii; in short: as §1
[6] = Observed permeability in MDCK2 cells assessed as apical to basolateral transport at 3 to 200 uM after 0.5 to 1 hrs by HPLC method; assay type: ADME, cell-based, Canis lupus familiaris; conditions: dog, mdck-ii; in short: as §1
[7] = molecular target: T2, Broad substrate specificity ATP-binding cassette transporter ABCG2; experiment: Observed permeability in MDCK2 cells expressing rat ABCG2 assessed as ABCG2-mediated basolateral to apical transport at 3 uM after 0.5 to 1 hrs by HPLC method; assay type: ADME, cell-based; conditions: mdck-ii; in short: as §1
[8] = molecular target: T2, Broad substrate specificity ATP-binding cassette transporter ABCG2; experiment: Observed permeability in MDCK2 cells expressing rat ABCG2 assessed as ABCG2-mediated basolateral to apical transport at 200 uM after 0.5 to 1 hrs by HPLC method; assay type: ADME, cell-based; conditions: mdck-ii; in short: as §1
[9] = Observed permeability in MDCK2 cells assessed as apical to basolateral transport at 10 uM after 0.5 to 1 hrs by HPLC method; assay type: ADME, cell-based, Canis lupus familiaris; conditions: dog, mdck-ii; in short: as §1
[10] = molecular target: T2, Broad substrate specificity ATP-binding cassette transporter ABCG2; experiment: Observed permeability in MDCK2 cells expressing rat ABCG2 assessed as ABCG2-mediated basolateral to apical transport at 50 uM after 0.5 to 1 hrs by HPLC method; assay type: ADME, cell-based; conditions: mdck-ii; in short: as §2
[11] = Asymmetry efflux ratio in MDCK2 cells assessed as drug transport ratio at 30 uM after 0.5 to 1 hrs by HPLC method; assay type: ADME, cell-based, Canis lupus familiaris, MDCK-II; conditions: dog, MDCK; in short: as §1
[12] = Asymmetry efflux ratio in MDCK2 cells assessed as drug transport ratio at 200 uM after 0.5 to 1 hrs by HPLC method; assay type: ADME, cell-based, Canis lupus familiaris, MDCK-II; conditions: dog, MDCK; in short: as §1
[13] = molecular target: T1, Broad substrate specificity ATP-binding cassette transporter ABCG2; experiment: Observed permeability in MDCK2 cells expressing human ABCG2 assessed as ABCG2-mediated apical to basolateral transport at 200 uM after 0.5 to 1 hrs by HPLC method; assay type: ADME, cell-based; conditions: mdck-ii; in short: as §1

| Papp [1] | Papp [2] | Papp [3] | efflux ratio at 3 µM (ABCG2) | Drug transport [4] | Papp [5] | Papp [6] | Papp [7] | Papp [8] | Papp [9] | Papp [10] | efflux ratio at 30 µM [11] | efflux ratio at 200 µM [12] | Papp [13] | SMILES |
| --- | --- | --- | --- | --- | --- | --- | --- | --- | --- | --- | --- | --- | --- | --- |
| 109 uL/hr/cm2 | 16.9 uL/hr/cm2 | 151 uL/hr/cm2 | 34 | 2.49 nmol/hr.cm2 | 126 uL/hr/cm2 | 121 uL/hr/cm2 | 253 uL/hr/cm2 | 136 uL/hr/cm2 | 123 uL/hr/cm2 | 137 uL/hr/cm2 | 1.07 | 0.99 | 132 uL/hr/cm2 | COc1ccnc(C[S@+]([O-])c2nc3cc(OC(F)F)ccc3[nH]2)c1OC |
| 79.6 uL/hr/cm2 | 30 uL/hr/cm2 | 206 uL/hr/cm2 | 18.7 | 7.86 nmol/hr.cm2 | 135 uL/hr/cm2 | 121 uL/hr/cm2 | 238 uL/hr/cm2 | 162 uL/hr/cm2 | 114 uL/hr/cm2 | 194 uL/hr/cm2 | 1.06 | 0.98 | 126 uL/hr/cm2 | COc1ccnc(C[S@@+]([O-])c2nc3cc(OC(F)F)ccc3[nH]2)c1OC |
